Assays:
[1] = molecular target: T1, Inhibitor of nuclear factor kappa-B kinase subunit beta (Homo sapiens, UniProt O14920); assay: Inhibitory activity against IkappaB kinase(IKK) isolated from HeLa cells activated with recombinant […] in an ELISA phosphorylation assay.; type: cell-free
T1 sequence (O14920 whole entry): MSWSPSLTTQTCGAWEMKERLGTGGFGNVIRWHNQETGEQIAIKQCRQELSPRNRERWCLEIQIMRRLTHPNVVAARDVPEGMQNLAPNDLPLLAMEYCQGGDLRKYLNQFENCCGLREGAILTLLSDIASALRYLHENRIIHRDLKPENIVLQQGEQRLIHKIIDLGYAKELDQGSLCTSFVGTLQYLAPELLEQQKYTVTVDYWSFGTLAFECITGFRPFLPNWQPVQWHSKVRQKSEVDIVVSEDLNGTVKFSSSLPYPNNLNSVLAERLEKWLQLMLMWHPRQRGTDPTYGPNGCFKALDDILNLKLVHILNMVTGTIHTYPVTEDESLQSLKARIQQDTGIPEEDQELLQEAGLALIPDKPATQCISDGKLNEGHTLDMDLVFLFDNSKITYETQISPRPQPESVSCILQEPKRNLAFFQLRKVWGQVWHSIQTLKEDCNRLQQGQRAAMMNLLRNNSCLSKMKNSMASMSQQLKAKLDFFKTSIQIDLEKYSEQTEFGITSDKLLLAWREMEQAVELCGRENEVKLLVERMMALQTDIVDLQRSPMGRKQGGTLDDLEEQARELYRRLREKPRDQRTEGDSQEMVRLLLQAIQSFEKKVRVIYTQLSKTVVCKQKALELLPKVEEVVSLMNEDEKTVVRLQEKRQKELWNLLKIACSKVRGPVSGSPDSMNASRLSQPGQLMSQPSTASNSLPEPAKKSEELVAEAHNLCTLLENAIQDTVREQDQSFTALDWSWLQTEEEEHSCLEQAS

[2] = molecular target: Protein kinase C (PKC); assay: Inhibitory activity against protein kinase C.; type: protein assay
[3] = molecular target: Casein kinase II (Homo sapiens, UniProt P19784+P67870+P68400); assay: Inhibitory activity against CKII kinase.; type: protein-complex assay
[4] = molecular target: T2, cAMP-dependent protein kinase (PKA) (Homo sapiens, UniProt P22694+P17612+P22612); assay: Inhibitory activity against protein kinase A.; type: protein assay
[5] = molecular target: Casein kinase II (Homo sapiens) (UniProt P67870+P68400+P19784); assay: Inhibition of the casein kinase CKII at 25 uM; type: protein-complex assay
[6] = system: HeLa; assay: Inhibition of IkappaB kinase(IKK) from HeLa cells activated by recombinant MEKK1 in ELISA at 25 uM; type: cell-based; details: Homo sapiens
[7] = molecular target: T2, cAMP-dependent protein kinase (PKA); assay: Inhibition of Protein kinase A at 25 uM; type: protein assay
[8] = molecular target: Protein kinase C (PKC) (Homo sapiens) (UniProt O94806+P41743+P17252+P05129+Q05655+P05771+Q05513+Q02156+P24723+Q15139+Q04759); assay: Inhibition of Protein kinase C at 25 uM; type: protein assay
[9] = system: Mus musculus; assay: Systemic level of TNF-alpha after oral administration in mice; type: functional
In short: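 Female BALB/c mice given compound orally (50 mg/kg, 5 mL/kg), followed by intraperitoneal E. coli LPS (serotype 0127:B8); blood taken by cardiac puncture into heparin after CO2 euthanasia, spun at 4 °C, and plasma TNF-α measured relative to vehicle-treated controls.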

[10] = molecular target: NF-kappa-B essential modulator (Homo sapiens, UniProt Q9Y6K9); assay: Inhibition of GST-IkB phosphorylation by TNF-alpha stimulated HeLa cell lysate (IP-IKKgamma); type: functional, cell-free
In short: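 Endogenous IKK complex immunoprecipitated with anti-IKKγ antibody from HeLa cells stimulated with TNF-α (20 ng/mL, 5 min) and lysed in NP-40 IP buffer; beads preincubated with varying inhibitor concentrations 30 min at 30 °C; reaction started with bacterially expressed GST-IκB[5-55] plus MgATP with [γ-32P]ATP, 30 min at 30 °C; phosphorylated substrate quantified by SDS-PAGE and phosphorimaging; IC50.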

Chain of Casein kinase II (P67870 whole entry): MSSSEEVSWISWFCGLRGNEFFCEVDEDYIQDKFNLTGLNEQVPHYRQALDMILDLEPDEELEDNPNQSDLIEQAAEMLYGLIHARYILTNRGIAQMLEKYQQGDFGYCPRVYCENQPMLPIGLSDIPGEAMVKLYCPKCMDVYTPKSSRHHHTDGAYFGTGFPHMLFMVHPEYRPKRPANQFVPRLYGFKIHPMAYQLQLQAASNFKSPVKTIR
Chain of Casein kinase II (P68400 whole entry): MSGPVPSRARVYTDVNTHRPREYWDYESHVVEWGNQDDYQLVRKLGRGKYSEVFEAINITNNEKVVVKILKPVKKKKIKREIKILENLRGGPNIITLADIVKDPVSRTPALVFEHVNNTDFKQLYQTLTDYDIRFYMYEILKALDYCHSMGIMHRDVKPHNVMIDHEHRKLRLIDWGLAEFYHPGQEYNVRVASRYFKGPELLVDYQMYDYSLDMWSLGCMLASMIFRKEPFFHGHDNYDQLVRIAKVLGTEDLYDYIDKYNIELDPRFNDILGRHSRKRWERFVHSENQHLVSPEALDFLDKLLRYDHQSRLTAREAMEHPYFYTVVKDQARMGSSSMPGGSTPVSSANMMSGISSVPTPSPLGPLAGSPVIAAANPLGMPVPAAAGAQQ
Chain of Casein kinase II (P19784 whole entry): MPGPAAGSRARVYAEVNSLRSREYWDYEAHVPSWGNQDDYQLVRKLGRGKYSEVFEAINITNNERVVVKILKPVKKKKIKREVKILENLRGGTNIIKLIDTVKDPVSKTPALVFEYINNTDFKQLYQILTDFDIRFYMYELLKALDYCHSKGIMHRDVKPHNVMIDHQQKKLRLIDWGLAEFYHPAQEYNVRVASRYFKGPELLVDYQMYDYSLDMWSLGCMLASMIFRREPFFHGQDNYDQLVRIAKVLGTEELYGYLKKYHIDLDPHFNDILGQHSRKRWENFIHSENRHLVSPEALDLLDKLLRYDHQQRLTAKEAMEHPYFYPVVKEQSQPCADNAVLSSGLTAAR
Chain of NF-kappa-B essential modulator (Q9Y6K9 whole entry): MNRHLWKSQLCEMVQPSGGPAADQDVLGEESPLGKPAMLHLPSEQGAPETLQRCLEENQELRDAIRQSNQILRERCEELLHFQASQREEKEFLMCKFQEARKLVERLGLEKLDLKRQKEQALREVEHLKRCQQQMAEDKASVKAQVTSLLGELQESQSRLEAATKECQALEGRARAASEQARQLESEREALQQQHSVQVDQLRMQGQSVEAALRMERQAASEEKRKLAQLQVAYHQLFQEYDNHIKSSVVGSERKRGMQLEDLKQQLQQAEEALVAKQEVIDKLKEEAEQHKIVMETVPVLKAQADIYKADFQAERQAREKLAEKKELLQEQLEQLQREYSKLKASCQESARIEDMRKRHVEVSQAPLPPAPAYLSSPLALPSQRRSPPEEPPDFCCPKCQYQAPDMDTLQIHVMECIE

IC50 [1] [nM] | IC50 [2] [µM] | IC50 [3] [µM] | IC50 [4] [µM] | EC50 [10] [nM] | Structure (SMILES) | inhibition [5] [%] | inhibition [6] [%] | inhibition [7] [%] | inhibition [8] [%] | Reduction [9] [%]
3000 | > 25 | > 25 | > 25 |  | O=C(Cc1ccccn1)Nc1cc(Cl)cc2c1[nH]c1cnccc12 |  |  |  |  | 
1100 |  |  |  |  | N#Cc1ccc2[nH]c3cnccc3c2c1 |  |  |  |  | 
> 20000 | > 25 | > 25 | > 25 |  | COc1ccccc1C(=O)Nc1cc(Cl)cc2c1[nH]c1cnccc12 |  |  |  |  | 
3200 |  |  |  |  | O=C(Oc1c(Cl)cc2c3cc[nH]cc-3nc2c1Cl)N1CCOCC1 |  |  |  |  | 
> 20000 | > 25 | > 25 | > 25 |  | Clc1cc(NCc2ccccc2)c2[nH]c3cnccc3c2c1 |  |  |  |  | 
700 | > 25 | > 25 | > 25 |  | COC(=O)Nc1cc(Cl)cc2c3cc[nH]cc-3nc12 |  |  |  |  | 
1300 | > 25 | > 25 | > 25 |  | COc1ccc(C(=O)Nc2cc(Cl)cc3c2[nH]c2cnccc23)cc1 |  |  |  |  | 
600 | > 25 | > 25 | > 25 |  | CC(=O)Nc1cc(Cl)cc2c3cc[nH]cc-3nc12 |  |  |  |  | 
100 | > 25 | > 25 | > 25 | 150 | O=C(Nc1cc(Cl)cc2c1[nH]c1cnccc12)c1cccnc1 |  |  |  |  | 60
1000 | > 25 | > 25 | > 25 |  | O=C(Nc1cc(Cl)cc2c1[nH]c1cnccc12)c1ccccn1 |  |  |  |  | 
4000 | > 25 | > 25 | > 25 |  | O=[N+]([O-])c1cc(Cl)cc2c3cc[nH]cc-3nc12 |  |  |  |  | 
> 20000 | > 25 | > 25 | > 25 |  | O=S(=O)(Nc1cc(Cl)cc2c1[nH]c1cnccc12)c1ccccc1 |  |  |  |  | 
600 | > 25 | > 25 | > 25 |  | COc1cccc(C(=O)Nc2cc(Cl)cc3c2[nH]c2cnccc23)c1 |  |  |  |  | 
1800 |  |  |  |  | CN(C)c1cc(Cl)cc2c3cc[nH]cc-3nc12 |  |  |  |  | 

The next lines start with the molecule.

Structure (SMILES) | IC50 [1] [nM] | IC50 [2] [µM] | IC50 [3] [µM] | IC50 [4] [µM] | EC50 [10] [nM] | inhibition [5] [%] | inhibition [6] [%] | inhibition [7] [%] | inhibition [8] [%] | Reduction [9] [%]
CNc1cc(Cl)cc2c3cc[nH]cc-3nc12 | 1800 |  |  |  |  |  |  |  |  | 
CS(=O)(=O)Nc1cc(Cl)cc2c3cc[nH]cc-3nc12 | 8300 | > 25 | > 25 | > 25 |  |  |  |  |  | 
CCOc1c(Cl)cc2c3cc[nH]cc-3nc2c1Cl | 140 | > 25 | > 25 | > 25 |  |  |  |  |  | 
COc1ccc2[nH]c3cnccc3c2c1Br | 1000 | 15 | 2 |  |  | 75 | 90 | 10 | 65 | 
c1ccc2c(c1)[nH]c1cnccc12 [NORHARMANE] | 15000 | > 25 | > 25 | > 25 |  |  |  |  |  | 
FC(F)(F)c1ccc2[nH]c3cnccc3c2c1 | 1100 |  |  |  |  |  |  |  |  | 
COc1ccc2[nH]c3cnccc3c2c1 | 4000 | > 25 | > 25 | > 25 |  |  |  |  |  | 
O=C(CCCO)Nc1cc(Cl)cc2c3cc[nH]cc-3nc12 | > 20000 | > 25 | > 25 | > 25 |  |  |  |  |  | 
Clc1ccc2[nH]c3cnccc3c2c1 | 600 | > 25 | > 25 | > 25 |  |  |  |  |  | 
Fc1ccc2[nH]c3cnccc3c2c1 | 2000 | > 25 | > 25 | > 25 |  |  |  |  |  | 
O=C(Nc1cc(Cl)cc2c1[nH]c1cnccc12)c1ccccc1 | 700 | > 25 | > 25 | > 25 |  |  |  |  |  | 
Clc1cc2c([nH]c3cnccc32)c(Cl)c1OCC1CC1 | 80 | > 25 | > 25 | > 25 |  |  |  |  |  | 
O=C(Nc1cc(Cl)cc2c1[nH]c1cnccc12)c1ccncc1 | 300 | > 25 | > 25 | > 25 |  |  |  |  |  | 
Clc1cc2c3cc[nH]cc-3nc2c(Cl)c1OCC1CCCCC1 | 3000 | > 25 | > 25 | > 25 |  |  |  |  |  | 
Oc1c(Cl)cc2c3cc[nH]cc-3nc2c1Cl | 11000 | > 25 | > 25 | > 25 |  |  |  |  |  | 
Brc1ccc2[nH]c3cnccc3c2c1 | 600 | > 25 | > 25 | > 25 |  |  |  |  |  | 
O=C(Nc1cc(Cl)cc2c1[nH]c1cnccc12)N1CCOCC1 | > 20000 | > 25 | > 25 | > 25 |  |  |  |  |  | 
Clc1cc(Cl)c2[nH]c3cnccc3c2c1 | 200 | > 25 | > 25 | > 25 |  |  |  |  |  | 
COc1c(Cl)cc2c3cc[nH]cc-3nc2c1Cl | 170 | > 25 | > 25 | > 25 |  |  |  |  |  | 
Nc1cc(Cl)cc2c3cc[nH]cc-3nc12 | 1300 |  |  |  |  |  |  |  |  | 
CNC(=O)Nc1cc(Cl)cc2c3cc[nH]cc-3nc12 | > 20000 | > 25 | > 25 | > 25 |  |  |  |  |  | 

Source: ChEMBL document CHEMBL1136119, “Novel IKK inhibitors: beta-carbolines” (Bioorg Med Chem Lett, 2003)
